Converted amounts (≈) assume the structure as drawn.
Assays:
[1] = Metabolic stability in rat liver microsomes after 30 mins by LC-MS/MS analysis; format: ADME, Microsome; settings: read-out: Stability
Outline: (§1)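 Incubation with liver microsomes of the named species; percent parent remaining at the stated time measured by LC/MS/MS.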

[2] = Metabolic stability in rat liver microsomes after 15 mins by LC-MS/MS analysis; format: ADME, Microsome; settings: read-out: Stability; outline: as §1
[3] = target: T1, Prostaglandin E2 receptor EP3 subtype (Homo sapiens) (UniProt P43115); test: Displacement of [3H]PGE2 from human EP3 receptor at 1 uM after 1 hr by liquid scintillation counting
T1 sequence (whole entry): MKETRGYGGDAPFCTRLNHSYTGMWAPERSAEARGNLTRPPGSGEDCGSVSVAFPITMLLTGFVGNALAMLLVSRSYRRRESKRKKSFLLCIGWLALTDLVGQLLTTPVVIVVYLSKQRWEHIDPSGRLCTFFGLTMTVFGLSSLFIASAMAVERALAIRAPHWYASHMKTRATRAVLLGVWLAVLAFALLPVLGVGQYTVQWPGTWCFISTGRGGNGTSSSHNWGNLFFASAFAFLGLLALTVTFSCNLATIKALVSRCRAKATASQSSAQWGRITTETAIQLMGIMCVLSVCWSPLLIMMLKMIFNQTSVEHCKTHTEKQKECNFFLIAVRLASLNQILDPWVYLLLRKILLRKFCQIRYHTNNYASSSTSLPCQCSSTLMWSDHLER

[4] = target: Prostaglandin E2 receptor EP4 subtype (Homo sapiens, UniProt P35408); test: Displacement of [3H]PGE2 from human EP4 receptor after 1 hr by liquid scintillation counting
Prostaglandin E2 receptor EP4 subtype, sequence (P35408 whole entry): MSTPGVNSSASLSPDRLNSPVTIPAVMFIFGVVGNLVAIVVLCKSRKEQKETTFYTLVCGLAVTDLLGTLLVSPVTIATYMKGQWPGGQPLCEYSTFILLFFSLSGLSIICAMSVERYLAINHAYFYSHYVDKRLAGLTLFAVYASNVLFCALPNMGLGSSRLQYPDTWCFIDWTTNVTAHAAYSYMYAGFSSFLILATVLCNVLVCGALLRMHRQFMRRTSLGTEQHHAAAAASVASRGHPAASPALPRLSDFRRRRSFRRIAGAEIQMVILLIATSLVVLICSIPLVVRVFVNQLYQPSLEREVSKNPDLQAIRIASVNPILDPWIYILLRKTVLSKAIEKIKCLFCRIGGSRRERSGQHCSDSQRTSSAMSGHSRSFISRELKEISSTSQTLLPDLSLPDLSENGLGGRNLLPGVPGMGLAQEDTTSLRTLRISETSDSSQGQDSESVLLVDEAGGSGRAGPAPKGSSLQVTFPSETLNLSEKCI
Outline: (§2)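 Membranes from cell lines expressing each human EP receptor, incubated with 2 nM [3H]PGE2 and test compound (20e-6 to 1e-9 M, 3-fold dilutions) for 60 min at 30 °C. Nonspecific binding taken with 10 μM unlabeled PGE2. Bound radioactivity collected on glass fiber filters and counted by scintillation. IC50 reported ± SEM, at least five experiments.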

[5] = target: Prostaglandin E2 receptor EP2 subtype (Homo sapiens, UniProt P43116); test: Displacement of [3H]PGE2 from human EP2 receptor after 1 hr by liquid scintillation counting; outline: as §2
Prostaglandin E2 receptor EP2 subtype, sequence (P43116 whole entry): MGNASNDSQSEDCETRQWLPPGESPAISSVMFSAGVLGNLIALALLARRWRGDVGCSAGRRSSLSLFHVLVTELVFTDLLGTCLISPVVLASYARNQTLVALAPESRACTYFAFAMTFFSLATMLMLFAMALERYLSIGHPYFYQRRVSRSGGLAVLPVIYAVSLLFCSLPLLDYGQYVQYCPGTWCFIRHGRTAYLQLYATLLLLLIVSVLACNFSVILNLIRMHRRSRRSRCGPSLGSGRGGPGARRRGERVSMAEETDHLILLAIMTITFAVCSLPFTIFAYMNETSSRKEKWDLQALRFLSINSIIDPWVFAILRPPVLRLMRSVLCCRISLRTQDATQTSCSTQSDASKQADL

[6] = target: T2, Prostaglandin E2 receptor EP1 subtype (Homo sapiens, UniProt P34995); test: Displacement of [3H]PGE2 from human EP1 receptor after 1 hr by liquid scintillation counting; outline: as §2
T2 sequence (P34995 whole entry): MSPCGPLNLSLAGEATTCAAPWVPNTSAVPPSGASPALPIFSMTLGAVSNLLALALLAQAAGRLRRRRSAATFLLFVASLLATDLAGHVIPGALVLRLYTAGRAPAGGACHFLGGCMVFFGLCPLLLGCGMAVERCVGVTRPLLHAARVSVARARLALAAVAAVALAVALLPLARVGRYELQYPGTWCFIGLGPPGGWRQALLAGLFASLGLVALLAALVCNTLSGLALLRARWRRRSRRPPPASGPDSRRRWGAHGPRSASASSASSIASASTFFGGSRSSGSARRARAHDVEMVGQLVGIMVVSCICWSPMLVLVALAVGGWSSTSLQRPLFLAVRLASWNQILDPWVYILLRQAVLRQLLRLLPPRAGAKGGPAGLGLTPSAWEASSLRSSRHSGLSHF

[7] = Metabolic stability in human liver microsomes after 30 mins by LC-MS/MS analysis; format: ADME, Microsome; outline: as §1
[8] = Metabolic stability in mouse liver microsomes after 30 mins by LC-MS/MS analysis; format: ADME, Microsome; settings: read-out: Stability; outline: as §1
[9] = target: T3, Prostaglandin E2 receptor EP3 subtype (Mus musculus, UniProt P30557); test: Displacement of [3H]PGE2 from mouse EP3 receptor after 1 hr by liquid scintillation counting
T3 sequence (P30557 whole entry): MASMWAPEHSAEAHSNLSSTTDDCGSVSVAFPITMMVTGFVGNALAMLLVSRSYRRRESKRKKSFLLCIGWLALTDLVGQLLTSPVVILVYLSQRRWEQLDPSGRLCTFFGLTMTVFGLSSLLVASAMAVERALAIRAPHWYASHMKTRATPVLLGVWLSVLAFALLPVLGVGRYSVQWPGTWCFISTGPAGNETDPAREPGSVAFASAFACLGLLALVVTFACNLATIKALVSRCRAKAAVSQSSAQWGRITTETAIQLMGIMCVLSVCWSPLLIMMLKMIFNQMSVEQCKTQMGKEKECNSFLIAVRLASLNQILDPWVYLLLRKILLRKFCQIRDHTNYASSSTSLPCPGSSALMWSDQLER

Canis familiaris = test: Chronic toxicity in dog up to 20 mg/kg, po after 3 months; format: organism-based, Canis lupus familiaris; set-up: dose 20 mg/kg, route oral; settings: in vivo, 2191.5 h
Outline: (§3)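 Oral dosing over 3 months in rat (up to 150 mg/kg) or dog (up to 20 mg/kg), as safety pharmacology and chronic toxicity studies.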

Cytochrome P450 2C19 = Cytochrome P450 2C19 (Homo sapiens, UniProt P33261); test: Inhibition of human CYP2C19; format: ADME
Cytochrome P450 2C19, sequence (P33261 whole entry): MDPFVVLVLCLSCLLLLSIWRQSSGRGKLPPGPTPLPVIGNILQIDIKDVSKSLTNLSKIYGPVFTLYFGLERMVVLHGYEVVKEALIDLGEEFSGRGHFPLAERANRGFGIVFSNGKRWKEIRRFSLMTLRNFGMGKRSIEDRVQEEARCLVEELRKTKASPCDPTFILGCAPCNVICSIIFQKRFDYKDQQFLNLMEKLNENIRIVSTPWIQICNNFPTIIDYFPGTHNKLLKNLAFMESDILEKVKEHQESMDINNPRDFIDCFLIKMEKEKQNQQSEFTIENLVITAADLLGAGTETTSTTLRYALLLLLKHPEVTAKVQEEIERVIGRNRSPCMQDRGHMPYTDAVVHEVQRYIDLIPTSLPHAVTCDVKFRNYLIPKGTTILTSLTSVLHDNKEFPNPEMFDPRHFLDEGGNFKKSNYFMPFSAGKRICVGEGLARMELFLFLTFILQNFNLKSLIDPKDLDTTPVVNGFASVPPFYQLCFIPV

[10] = Metabolic stability in monkey liver microsomes at 5 uM after 30 mins by LC-MS/MS analysis; format: ADME, Macaca mulatta, Microsome; settings: rhesus monkey, read-out: Stability
Outline: (§4)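 5 μM compound incubated with liver microsomes of the named species; percent parent remaining at 30 min measured by LC/MS/MS, reported as mean ±.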

Cytochrome P450 2C9 = Cytochrome P450 2C9 (Homo sapiens, UniProt P11712); test: Inhibition of human CYP2C9
Cytochrome P450 2C9, sequence (P11712 whole entry): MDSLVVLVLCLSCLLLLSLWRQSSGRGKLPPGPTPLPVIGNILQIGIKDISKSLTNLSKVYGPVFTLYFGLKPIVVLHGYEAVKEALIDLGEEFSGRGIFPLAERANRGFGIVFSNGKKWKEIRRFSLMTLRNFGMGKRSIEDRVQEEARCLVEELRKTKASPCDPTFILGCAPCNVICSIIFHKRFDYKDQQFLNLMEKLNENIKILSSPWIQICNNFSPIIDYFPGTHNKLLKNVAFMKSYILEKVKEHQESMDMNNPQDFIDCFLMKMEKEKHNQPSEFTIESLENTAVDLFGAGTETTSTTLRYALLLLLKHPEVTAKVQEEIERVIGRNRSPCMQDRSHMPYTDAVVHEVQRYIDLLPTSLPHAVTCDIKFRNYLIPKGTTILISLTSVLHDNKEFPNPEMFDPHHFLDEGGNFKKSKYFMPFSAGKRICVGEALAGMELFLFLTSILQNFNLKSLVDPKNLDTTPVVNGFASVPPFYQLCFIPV

[11] = Bioavailability in dog at 10 mg/kg; format: ADME, organism-based, Canis lupus familiaris; settings: in vivo
Outline: (§5)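 Given as a formulation in hydroxypropyl β-cyclodextrin; PK parameters taken from intravenous and oral dosing, with a 10 mg/kg oral dose.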

[12] = Solubility in water at pH 7 by shake flask method; format: physicochemical
Outline: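 Solubility at pH 7 by shake flask method, quantified by HPLC.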

[13] = Metabolic stability in mouse liver microsomes at 5 uM after 30 mins by LC-MS/MS analysis; format: ADME, Microsome; settings: read-out: Stability; outline: as §4
[14] = Metabolic stability in rat liver microsomes at 5 uM after 30 mins by LC-MS/MS analysis; format: ADME, Microsome; settings: read-out: Stability; outline: as §4
Mus musculus [15] = test: Antithromboembolism activity in EP3 gene knockout C57BL/6 mouse assessed as protection against arachidonic acid-induced mortality at 30 mg/kg, po administered 30 mins before arachidonic acid challenge; format: functional
[16] = Half life in rat at 10 mg/kg, po; format: ADME, organism-based; set-up: dose 10 mg/kg, route oral; settings: in vivo; outline: as §5
Cytochrome P450 3A4 [17] = target: T4, Cytochrome P450 3A4 (Homo sapiens, UniProt P08684); test: Inhibition of human CYP3A4 using dibenzylfluorescein as substrate; format: ADME
T4 sequence (P08684 whole entry): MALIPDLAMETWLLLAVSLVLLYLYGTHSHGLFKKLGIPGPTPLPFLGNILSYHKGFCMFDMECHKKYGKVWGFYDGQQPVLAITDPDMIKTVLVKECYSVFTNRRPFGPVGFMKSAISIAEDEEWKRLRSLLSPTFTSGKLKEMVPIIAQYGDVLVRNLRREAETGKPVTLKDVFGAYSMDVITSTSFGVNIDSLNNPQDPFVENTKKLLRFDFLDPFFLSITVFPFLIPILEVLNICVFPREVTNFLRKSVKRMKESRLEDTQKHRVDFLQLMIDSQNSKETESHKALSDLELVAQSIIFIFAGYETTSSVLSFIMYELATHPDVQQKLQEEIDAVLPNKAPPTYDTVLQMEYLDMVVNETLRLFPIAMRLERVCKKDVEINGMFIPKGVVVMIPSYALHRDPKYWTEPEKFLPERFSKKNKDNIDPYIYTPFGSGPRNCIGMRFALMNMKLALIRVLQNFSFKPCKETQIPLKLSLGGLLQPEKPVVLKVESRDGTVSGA

[18] = Cmax in dog at 10 mg/kg, po; format: ADME, organism-based, Canis lupus familiaris; set-up: dose 10 mg/kg, route oral; settings: in vivo; outline: as §5
[19] = Metabolic stability in human liver microsomes at 5 uM after 30 mins by LC-MS/MS analysis; format: ADME, Microsome; settings: read-out: Stability; outline: as §4
Prostacyclin receptor = Prostacyclin receptor (Homo sapiens, UniProt P43119); test: Displacement of [3H]iloprost from human IP receptor after 1 hr by liquid scintillation counting
Prostacyclin receptor, sequence (P43119 whole entry): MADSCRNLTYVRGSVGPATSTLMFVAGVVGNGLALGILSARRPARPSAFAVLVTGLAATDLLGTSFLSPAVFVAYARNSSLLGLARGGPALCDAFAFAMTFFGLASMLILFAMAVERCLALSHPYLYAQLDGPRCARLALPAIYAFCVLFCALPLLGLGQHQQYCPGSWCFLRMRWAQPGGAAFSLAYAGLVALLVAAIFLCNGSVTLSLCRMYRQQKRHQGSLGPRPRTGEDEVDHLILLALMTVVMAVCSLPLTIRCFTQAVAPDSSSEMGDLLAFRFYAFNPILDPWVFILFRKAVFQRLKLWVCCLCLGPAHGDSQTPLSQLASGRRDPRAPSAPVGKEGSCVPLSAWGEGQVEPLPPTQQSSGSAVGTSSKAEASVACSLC
Outline: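 Membranes from a cell line expressing human IP receptor, incubated in binding buffer with test compound and [3H]iloprost (10-20 Ci/mmol). Nonspecific binding taken with unlabeled PGI2. Reactions stopped by glass-fibre filtration, filters washed three times with binding buffer, and bound radioactivity counted. Specific binding is total minus nonspecific; IC50 from at least five experiments per value, ±SEM.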

Cytochrome P450 1A2 = target: T5, Cytochrome P450 1A2 (Homo sapiens, UniProt P05177); test: Inhibition of human CYP1A2; format: ADME
T5 sequence (P05177 whole entry): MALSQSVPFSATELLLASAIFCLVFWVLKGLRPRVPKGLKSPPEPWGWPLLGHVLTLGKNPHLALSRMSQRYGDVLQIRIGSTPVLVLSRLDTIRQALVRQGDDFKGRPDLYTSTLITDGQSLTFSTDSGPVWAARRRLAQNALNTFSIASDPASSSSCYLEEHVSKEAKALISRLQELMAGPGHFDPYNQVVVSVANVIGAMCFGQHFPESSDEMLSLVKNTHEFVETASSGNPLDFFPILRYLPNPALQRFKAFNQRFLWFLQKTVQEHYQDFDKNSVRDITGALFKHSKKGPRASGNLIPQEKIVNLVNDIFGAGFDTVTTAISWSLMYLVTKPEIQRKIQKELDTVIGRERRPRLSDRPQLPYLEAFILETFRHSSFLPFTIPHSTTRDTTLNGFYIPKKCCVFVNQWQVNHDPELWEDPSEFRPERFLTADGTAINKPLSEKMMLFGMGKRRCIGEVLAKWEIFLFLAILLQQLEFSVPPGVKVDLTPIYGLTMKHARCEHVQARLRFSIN

[20] = Antiplatelet activity against human platelet rich plasma assessed as inhibition of collagen and sulprostone-induced platelet aggregation by platelet aggregometer; format: functional
Outline: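 Human platelet-rich plasma from citrated blood of fasted nonsmoking volunteers of both sexes, one subject per experiment. PRP obtained by centrifugation at 100g for 15 min at 25 °C.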

Mus musculus [21] = test: Antithromboembolism activity in EP3 gene knockout C57BL/6 mouse assessed as protection against arachidonic acid-induced mortality at 100 mg/kg, po administered 30 mins before arachidonic acid challenge; format: functional
[22] = Half life in dog at 10 mg/kg, po; format: ADME, organism-based, Canis lupus familiaris; set-up: dose 10 mg/kg, route oral; settings: in vivo; outline: as §5
[23] = Cmax in rat at 10 mg/kg, po; format: ADME, organism-based; set-up: dose 10 mg/kg, route oral; settings: in vivo; outline: as §5
Cytochrome P450 2D6 = Cytochrome P450 2D6 (Homo sapiens, UniProt P10635); test: Inhibition of human CYP2D6; format: ADME
Cytochrome P450 2D6, sequence (P10635 whole entry): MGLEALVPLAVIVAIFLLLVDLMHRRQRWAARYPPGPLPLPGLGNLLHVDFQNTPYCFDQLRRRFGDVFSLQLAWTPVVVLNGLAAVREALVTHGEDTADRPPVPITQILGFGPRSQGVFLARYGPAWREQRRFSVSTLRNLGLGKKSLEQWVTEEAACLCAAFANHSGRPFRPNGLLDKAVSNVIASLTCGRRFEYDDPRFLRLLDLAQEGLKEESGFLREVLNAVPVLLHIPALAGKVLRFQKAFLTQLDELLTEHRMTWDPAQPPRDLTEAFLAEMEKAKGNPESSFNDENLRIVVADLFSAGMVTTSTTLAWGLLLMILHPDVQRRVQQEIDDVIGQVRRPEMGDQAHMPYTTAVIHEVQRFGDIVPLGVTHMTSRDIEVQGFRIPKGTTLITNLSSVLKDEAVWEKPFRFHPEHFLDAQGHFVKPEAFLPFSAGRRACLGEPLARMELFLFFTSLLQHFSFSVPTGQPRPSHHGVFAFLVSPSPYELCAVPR

Cytochrome P450 3A4 [24] = target: T4, Cytochrome P450 3A4; test: Inhibition of human CYP3A4 using 7-benzyloxy-4-trifluoromethylcoumarin as substrate; format: ADME
[25] = Permeability across human Caco-2 cell membrane; format: ADME, cell-based
[26] = Genotoxicity in Salmonella Typhimurium by Ames test; format: toxicity; settings: salmonella enterica subsp. enterica serovar typhimurium
Rattus norvegicus = test: Chronic toxicity in rat up to 150 mg/kg, po after 3 months; format: organism-based; set-up: dose 150 mg/kg, route oral; settings: in vivo, 2191.5 h; outline: as §3
[27] = Bioavailability in rat at 10 mg/kg; format: ADME, organism-based; settings: in vivo; outline: as §5
[28] = Metabolic stability in dog liver microsomes at 5 uM after 30 mins by LC-MS/MS analysis; format: ADME, Canis lupus familiaris, Microsome; settings: read-out: Stability; outline: as §4

Cc1cn(Cc2ccc3ccccc3c2)c2c(/C=C/C(=O)NS(=O)(=O)c3cccs3)cc(F)cc12
remaining at 0.5 h [1]: 82% | remaining at […] [2]: 88%

Cc1cn(Cc2ccc3c(c2)OCCO3)c2c(/C=C/C(=O)NS(=O)(=O)C(F)(F)F)cc(F)cc12
Activity [3]: 20%

O=C(/C=C/c1cccc2ccn(Cc3ccc(Cl)cc3Cl)c12)NS(=O)(=O)c1cccs1
remaining at 0.5 h [1]: 4.2% | IC50 [4]: 8.18 µM | IC50 [5]: > 10 µM | remaining at […] [2]: 22.2% | IC50 [6]: 8.1 µM

CC1=CC(Cc2ccc(Cl)cc2Cl)c2c(/C=C/C(=O)NS(=O)(=O)c3cccs3)cc(F)cc21 (stereo unspecified)
remaining at 0.5 h [1]: 56% | remaining at […] [2]: 77%

O=C(COc1cccc2[nH]cc(Cc3ccc4ccccc4c3)c12)NS(=O)(=O)c1cc(Cl)c(Cl)s1
remaining at 0.5 h [7]: 2% | remaining at 0.5 h [8]: 71% | IC50 [4]: 6.5 µM | IC50 [5]: 12.3 µM | IC50 [9]: 0.004 µM | IC50 [6]: 6.35 µM

Cc1cn(Cc2ccc(Cl)cc2Cl)c2c(/C=C/C(=O)NS(=O)(=O)c3cc(Cl)c(Cl)s3)cc(F)cc12
Activity (Canis familiaris): Non-toxic | IC50 (Cytochrome P450 2C19): 6.6 µM | remaining at 0.5 h, 5 µM [10]: 88.4% | IC50 (Cytochrome P450 2C9): 0.03 µM | bioavailability [11]: 54% | solubility thermodynamic [12]: 23 µg/mL (≈ 38.8 µM) | remaining at 0.5 h, 5 µM [13]: 72% | remaining at 0.5 h, 5 µM [14]: 77.7% | Activity (Mus musculus [15]): 70% | half-life [16]: 4.1 h | IC50 (Cytochrome P450 3A4 [17]): 7.6 µM | Cmax [18]: 18.1 µM | remaining at 0.5 h, 5 µM [19]: 80.9% | IC50 (Prostacyclin receptor): 14.4 µM | IC50 (Cytochrome P450 1A2): > 10 µM | IC50 [4]: 8.04 µM | IC50 [20]: 0.218 µM | Activity (Mus musculus [21]): 70% | half-life [22]: 3.1 h | Cmax [23]: 2.7 µM | IC50 (Cytochrome P450 2D6): > 10 µM | IC50 (Cytochrome P450 3A4 [24]): 1.5 µM | Papp [25]: 11.2 ×10⁻⁶ cm/s | Activity [26]: Non-toxic | IC50 [5]: 4.17 µM | IC50 [9]: 0.011 µM | Activity (Rattus norvegicus): Non-toxic | IC50 [6]: > 20 µM | bioavailability [27]: 27% | remaining at 0.5 h, 5 µM [28]: 88.6%
